Experimental data reported in ChEMBL document CHEMBL4376814, “Novel cyclin-dependent kinase 9 (CDK9) inhibitor with suppression of cancer stemness activity against non-small-cell lung cancer” (Eur J Med Chem, 2019).

Key:
[1] = biological target: Serine/threonine-protein kinase WNK3 (Homo sapiens) (UniProt Q9BYP7); assay: Inhibition of recombinant human WNK3 (1 to 434 residues) at 1 uM using MBP as substrate measured after 40 mins in presence of [gamma33P]ATP by scintillation counting method relative to control
Method in brief: (§1)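 Single-point inhibition at 1 µM was measured in the Eurofins KinaseProfiler panel. Values are the mean of two independent experiments.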

[2] = tested on: A549; assay: Inhibition of tumorsphere formation in human A549 cells assessed as reduction in side population ratio by PI/Hoechst 33342 staining based flow cytometry; type: functional, cell-based
[3] = biological target: Ephrin type-A receptor 4 (Homo sapiens) (UniProt P54764); assay: Inhibition of recombinant human EphA4 (601 to 892 residues) at 1 uM using poly(Glu, Tyr) 4:1 as substrate measured after 40 mins in presence of [gamma33P]ATP by scintillation counting method relative to control; method in brief: as §1
[4] = tested on: Tyrosine-protein kinase ABL1 (Homo sapiens), P00519 [M351T]; assay: Inhibition of human ABL M351T mutant (27 to end residues) at 1 uM using EAIYAAPFAKKK as substrate measured after 40 mins in presence of [gamma33P]ATP by scintillation counting method relative to control
Method in brief: (§2)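 Percent inhibition of kinase activity at a single compound concentration, measured by the outsourced Eurofins KinaseProfiler panel. Values are the mean of two independent experiments.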

[5] = biological target: Cyclin-dependent kinase-like 3 (Homo sapiens) (UniProt Q8IVW4); assay: Inhibition of human full length recombinant human CDKL3 at 1 uM using RRRFRPASPLRGP as substrate measured after 120 mins in presence of [gamma33P]ATP by scintillation counting method relative to control
[6] = Intrinsic clearance in Beagle dog liver microsomes at 2 uM in presence of NADPH measured up to 1 hr by HPLC analysis; type: ADME, Canis lupus familiaris, Microsome
[7] = biological target: Mitogen-activated protein kinase kinase kinase 3 (Homo sapiens) (UniProt Q99759); assay: Inhibition of full-length recombinant human MEKK3 at 1 uM using myelin basic protein as substrate measured after 120 mins in presence of [gamma33P]ATP by scintillation counting method relative to control; method in brief: as §2
[8] = biological target: CDK4/Cyclin D3 (Homo sapiens) (UniProt P11802+P30281); assay: Inhibition of recombinant full-length human CDK4/cyclinD3 at 1 uM using Rb fragment as substrate measured after 40 mins in presence of [gamma33P]ATP by scintillation counting method relative to control; type: protein-complex assay; method in brief: as §2
[9] = biological target: TRAF2 and NCK-interacting protein kinase (Homo sapiens) (UniProt Q9UKE5); assay: Inhibition of human TNIK (1 to 367 residues) at 1 uM using RLGRDKYKTLRQIRQ as substrate measured after 40 mins in presence of [gamma33P]ATP by scintillation counting method relative to control; method in brief: as §2
[10] = biological target: Aurora kinase C (Homo sapiens) (UniProt Q9UQB9); assay: Inhibition of recombinant human AURKC (35 to end residues) at 1 uM using AKRRRLSSLRA as substrate measured after 40 mins in presence of [gamma33P]ATP by scintillation counting method relative to control
[11] = tested on: Ribosomal protein S6 kinase beta-1 (Homo sapiens), P23443 [T412E]; assay: Inhibition of recombinant full-length human p70S6K (1 to 421 residues) T412E mutant at 1 uM using KKRNRTLTV as substrate measured after 40 mins in presence of [gamma33P]ATP by scintillation counting method relative to control
[12] = biological target: Tyrosine-protein kinase Fyn (Homo sapiens) (UniProt P06241); assay: Inhibition of recombinant full-length human Fyn at 1 uM using KVEKIGEGTYGVVYK as substrate measured after 40 mins in presence of [gamma33P]ATP by scintillation counting method relative to control
[13] = biological target: CDK6/cyclin D3 (Homo sapiens) (UniProt P30281+Q00534); assay: Inhibition of recombinant full-length human CDK6/cyclinD3 at 1 uM using histone H1 as substrate measured after 40 mins in presence of [gamma33P]ATP by scintillation counting method relative to control; type: protein-complex assay; method in brief: as §2
[14] = biological target: Misshapen-like kinase 1 (Homo sapiens) (UniProt Q8N4C8); assay: Inhibition of recombinant human MINK (1 to 310 recombinant) at 1 uM using myelin basic protein as substrate measured after 40 mins in presence of [gamma33P]ATP by scintillation counting method relative to control
[15] = tested on: Discoidin domain-containing receptor 2 (Homo sapiens), Q16832 [UNDEFINED MUTATION]; assay: Inhibition of recombinant human DDR2 S642A mutant (467 to end residues) at 1 uM using KKSRGDYMTMQIG as substrate measured after 40 mins in presence of [gamma33P]ATP by scintillation counting method relative to control
[16] = biological target: G protein-coupled receptor kinase 5 (Homo sapiens) (UniProt P34947); assay: Inhibition of recombinant full-length human GRK5 at 1 uM using casein as substrate measured after 40 mins in presence of [gamma33P]ATP by scintillation counting method relative to control
[17] = biological target: G protein-coupled receptor kinase 3 (Homo sapiens) (UniProt P35626); assay: Inhibition of recombinant full-length human GRK3 at 1 uM using casein as substrate measured after 40 mins in presence of [gamma33P]ATP by scintillation counting method relative to control
[18] = biological target: Phosphatidylinositol 4-phosphate 5-kinase type-1 alpha (Homo sapiens) (UniProt Q99755); assay: Inhibition of recombinant full-length human PIP5K1alpha at 1 uM using phosphatidylinositol 4-phosphate as substrate measured after 40 mins by HTRF assay relative to control
[19] = tested on: U-937; assay: Antiproliferative activity against human U937 cells assessed as inhibition of cell viability after 72 hrs by CCK-8 assay; type: functional, cell-based; conditions: U-937, 72 h
Method in brief: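 Cells kept at 37 °C, 5% CO2 in DMEM or RPMI-1640 with 10% FBS and 1% penicillin/streptomycin, then seeded at 3000 cells/well (adherent) or 10,000 cells/well (suspension). Exposed to a range of concentrations for 72 h. CCK-8 added for 1-4 h before reading A450. […] Three independent experiments.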

[20] = biological target: Calcium/calmodulin-dependent protein kinase type II subunit delta (Homo sapiens) (UniProt Q13557); assay: Inhibition of recombinant full-length human CaMK2delta at 1 uM using calmodulin as substrate measured after 40 mins in presence of [gamma33P]ATP by scintillation counting method relative to control
[21] = biological target: Mitogen-activated protein kinase kinase kinase 5 (Homo sapiens) (UniProt Q99683); assay: Inhibition of recombinant human ASK1 (649 to 946 residues) at 1 uM using myelin basic protein as substrate measured after 40 mins in presence of [gamma33P]ATP by scintillation counting method relative to control
Chain of Mitogen-activated protein kinase kinase kinase 5 (Homo sapiens) (Q99683 whole entry, the tested form may be a part): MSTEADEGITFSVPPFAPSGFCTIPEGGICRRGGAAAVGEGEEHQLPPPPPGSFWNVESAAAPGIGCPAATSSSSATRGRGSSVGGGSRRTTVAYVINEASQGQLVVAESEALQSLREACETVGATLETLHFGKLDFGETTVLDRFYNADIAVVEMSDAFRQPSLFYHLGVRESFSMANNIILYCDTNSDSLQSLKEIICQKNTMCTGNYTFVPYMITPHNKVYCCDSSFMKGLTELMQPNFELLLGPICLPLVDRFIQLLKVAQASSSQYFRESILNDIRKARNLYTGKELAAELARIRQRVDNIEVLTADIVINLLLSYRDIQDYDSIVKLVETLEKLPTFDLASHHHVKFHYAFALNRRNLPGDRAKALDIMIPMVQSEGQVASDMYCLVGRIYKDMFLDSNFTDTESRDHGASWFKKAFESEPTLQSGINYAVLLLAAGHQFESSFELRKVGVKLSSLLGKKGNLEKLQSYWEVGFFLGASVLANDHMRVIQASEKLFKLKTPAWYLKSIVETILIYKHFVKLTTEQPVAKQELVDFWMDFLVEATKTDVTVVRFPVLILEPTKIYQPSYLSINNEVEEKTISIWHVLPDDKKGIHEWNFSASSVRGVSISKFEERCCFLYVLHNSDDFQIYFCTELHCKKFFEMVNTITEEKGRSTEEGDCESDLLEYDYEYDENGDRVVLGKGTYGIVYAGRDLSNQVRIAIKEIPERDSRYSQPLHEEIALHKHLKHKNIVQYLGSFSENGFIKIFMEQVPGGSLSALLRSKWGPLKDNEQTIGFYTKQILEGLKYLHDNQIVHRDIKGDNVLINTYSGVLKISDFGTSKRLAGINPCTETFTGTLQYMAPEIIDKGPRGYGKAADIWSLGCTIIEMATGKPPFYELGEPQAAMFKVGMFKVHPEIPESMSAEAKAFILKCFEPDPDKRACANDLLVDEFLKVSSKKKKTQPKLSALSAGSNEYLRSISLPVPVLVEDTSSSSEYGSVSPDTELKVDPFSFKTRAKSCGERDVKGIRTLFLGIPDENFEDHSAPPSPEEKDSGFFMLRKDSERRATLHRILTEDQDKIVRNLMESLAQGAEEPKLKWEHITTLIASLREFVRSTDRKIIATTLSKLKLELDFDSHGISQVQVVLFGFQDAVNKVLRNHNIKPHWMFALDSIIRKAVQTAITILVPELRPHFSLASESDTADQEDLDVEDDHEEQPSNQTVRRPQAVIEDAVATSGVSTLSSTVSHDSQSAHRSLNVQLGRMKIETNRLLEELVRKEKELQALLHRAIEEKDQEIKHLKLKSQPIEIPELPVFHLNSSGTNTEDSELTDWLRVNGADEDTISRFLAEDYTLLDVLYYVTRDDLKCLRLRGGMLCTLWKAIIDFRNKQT

Chain of Mitogen-activated protein kinase kinase kinase 3 (Homo sapiens) (Q99759 whole entry, the tested form may be a part): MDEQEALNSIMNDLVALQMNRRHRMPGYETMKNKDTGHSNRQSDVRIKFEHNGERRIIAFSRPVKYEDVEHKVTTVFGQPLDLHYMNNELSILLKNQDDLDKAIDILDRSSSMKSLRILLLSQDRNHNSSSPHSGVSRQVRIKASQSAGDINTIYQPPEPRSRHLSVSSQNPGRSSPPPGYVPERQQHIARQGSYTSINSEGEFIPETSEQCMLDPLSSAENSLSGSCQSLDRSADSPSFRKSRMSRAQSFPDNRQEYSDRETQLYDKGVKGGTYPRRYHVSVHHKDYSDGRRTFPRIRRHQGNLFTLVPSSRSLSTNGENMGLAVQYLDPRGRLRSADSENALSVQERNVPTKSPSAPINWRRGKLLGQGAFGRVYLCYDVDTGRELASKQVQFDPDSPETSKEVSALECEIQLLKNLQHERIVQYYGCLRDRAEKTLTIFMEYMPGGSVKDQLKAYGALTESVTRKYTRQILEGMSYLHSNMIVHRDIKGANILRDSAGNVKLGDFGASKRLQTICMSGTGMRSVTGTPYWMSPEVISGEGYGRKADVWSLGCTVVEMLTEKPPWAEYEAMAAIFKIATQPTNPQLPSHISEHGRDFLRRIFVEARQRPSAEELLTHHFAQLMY
Chain of Aurora kinase C (Homo sapiens) (Q9UQB9 whole entry, the tested form may be a part): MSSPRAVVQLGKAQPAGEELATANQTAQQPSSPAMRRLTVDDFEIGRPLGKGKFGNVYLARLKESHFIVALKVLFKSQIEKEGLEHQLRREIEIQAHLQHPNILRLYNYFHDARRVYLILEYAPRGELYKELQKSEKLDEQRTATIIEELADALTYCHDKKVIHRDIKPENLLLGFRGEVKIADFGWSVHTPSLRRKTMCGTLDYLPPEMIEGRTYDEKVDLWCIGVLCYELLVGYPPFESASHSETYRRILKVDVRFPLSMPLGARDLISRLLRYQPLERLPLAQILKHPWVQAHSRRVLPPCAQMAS
Chain of Ribosomal protein S6 kinase beta-1 (Homo sapiens), P23443 [T412E] (P23443 whole entry T412E, looked up, the tested form may be a part): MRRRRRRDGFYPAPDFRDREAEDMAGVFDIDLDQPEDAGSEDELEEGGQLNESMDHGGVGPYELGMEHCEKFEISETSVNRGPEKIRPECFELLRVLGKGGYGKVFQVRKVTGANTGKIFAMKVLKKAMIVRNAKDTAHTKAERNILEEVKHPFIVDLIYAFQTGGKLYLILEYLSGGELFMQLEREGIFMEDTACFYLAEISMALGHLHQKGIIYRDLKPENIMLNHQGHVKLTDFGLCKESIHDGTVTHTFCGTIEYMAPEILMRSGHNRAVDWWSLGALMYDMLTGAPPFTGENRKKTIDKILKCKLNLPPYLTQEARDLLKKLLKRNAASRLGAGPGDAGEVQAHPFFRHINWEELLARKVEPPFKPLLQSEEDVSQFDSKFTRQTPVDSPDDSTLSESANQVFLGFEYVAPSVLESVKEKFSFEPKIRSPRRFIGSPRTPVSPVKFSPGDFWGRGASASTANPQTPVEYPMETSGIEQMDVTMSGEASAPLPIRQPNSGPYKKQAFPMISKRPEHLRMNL
Chain of Misshapen-like kinase 1 (Homo sapiens) (Q8N4C8 whole entry, looked up, the tested form may be a part): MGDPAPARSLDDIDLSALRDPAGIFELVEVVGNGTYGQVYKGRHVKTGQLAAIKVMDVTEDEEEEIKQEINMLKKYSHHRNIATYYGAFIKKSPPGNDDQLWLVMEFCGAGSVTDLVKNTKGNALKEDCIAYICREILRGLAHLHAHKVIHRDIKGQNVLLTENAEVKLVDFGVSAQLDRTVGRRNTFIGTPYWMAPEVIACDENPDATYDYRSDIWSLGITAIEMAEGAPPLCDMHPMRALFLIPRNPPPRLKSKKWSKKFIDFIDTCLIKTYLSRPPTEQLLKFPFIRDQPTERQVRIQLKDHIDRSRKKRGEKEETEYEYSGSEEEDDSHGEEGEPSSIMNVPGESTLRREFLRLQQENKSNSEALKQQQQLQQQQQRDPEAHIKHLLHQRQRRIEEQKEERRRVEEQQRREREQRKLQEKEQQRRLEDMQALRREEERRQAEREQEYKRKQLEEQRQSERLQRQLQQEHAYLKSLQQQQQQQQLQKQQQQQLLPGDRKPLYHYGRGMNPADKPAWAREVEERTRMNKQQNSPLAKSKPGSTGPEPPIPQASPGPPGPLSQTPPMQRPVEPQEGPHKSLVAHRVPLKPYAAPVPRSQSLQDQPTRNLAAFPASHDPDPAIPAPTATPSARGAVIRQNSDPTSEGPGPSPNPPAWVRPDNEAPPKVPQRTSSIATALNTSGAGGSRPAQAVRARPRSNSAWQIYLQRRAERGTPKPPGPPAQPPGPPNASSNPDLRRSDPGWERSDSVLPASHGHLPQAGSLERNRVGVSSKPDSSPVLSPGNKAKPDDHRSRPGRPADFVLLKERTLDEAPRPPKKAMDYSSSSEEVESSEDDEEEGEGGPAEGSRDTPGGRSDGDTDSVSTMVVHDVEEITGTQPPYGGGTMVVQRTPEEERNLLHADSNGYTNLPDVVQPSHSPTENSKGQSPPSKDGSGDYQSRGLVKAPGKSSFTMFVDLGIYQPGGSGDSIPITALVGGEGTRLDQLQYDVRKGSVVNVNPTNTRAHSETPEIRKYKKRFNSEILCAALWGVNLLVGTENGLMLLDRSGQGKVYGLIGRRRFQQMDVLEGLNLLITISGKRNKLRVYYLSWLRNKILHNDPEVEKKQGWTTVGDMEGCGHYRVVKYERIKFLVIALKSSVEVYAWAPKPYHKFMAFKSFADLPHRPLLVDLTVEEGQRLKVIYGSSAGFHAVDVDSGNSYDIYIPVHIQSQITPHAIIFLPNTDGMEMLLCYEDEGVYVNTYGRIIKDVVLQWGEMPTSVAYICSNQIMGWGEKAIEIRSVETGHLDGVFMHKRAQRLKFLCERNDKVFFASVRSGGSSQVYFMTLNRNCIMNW
Chain of Calcium/calmodulin-dependent protein kinase type II subunit delta (Homo sapiens) (Q13557 whole entry, the tested form may be a part): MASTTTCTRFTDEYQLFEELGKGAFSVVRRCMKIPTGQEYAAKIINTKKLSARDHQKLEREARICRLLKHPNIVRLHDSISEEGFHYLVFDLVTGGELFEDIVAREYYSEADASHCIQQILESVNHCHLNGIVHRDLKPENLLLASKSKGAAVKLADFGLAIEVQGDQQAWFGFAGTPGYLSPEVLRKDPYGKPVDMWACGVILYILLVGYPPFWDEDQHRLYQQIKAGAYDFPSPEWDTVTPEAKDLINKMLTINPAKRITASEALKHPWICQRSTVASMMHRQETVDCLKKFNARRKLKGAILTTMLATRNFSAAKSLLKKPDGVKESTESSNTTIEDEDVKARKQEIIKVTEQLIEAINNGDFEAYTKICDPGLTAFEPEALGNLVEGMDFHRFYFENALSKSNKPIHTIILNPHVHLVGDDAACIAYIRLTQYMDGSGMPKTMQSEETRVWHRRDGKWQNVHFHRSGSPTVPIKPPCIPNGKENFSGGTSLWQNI

Question: With `CN(C)C(=O)c1cc2cnc(Nc3ccc(NC(=O)CCCCCCCN=C=S)cc3)nc2n1C1CCCC1` as the compound, how does the inhibition [1] read?
Answer: 12%

Question: And the inhibition [2]?
Answer: Dose-dependent effect

Question: What about the inhibition [3] of the same compound?
Answer: 1%

Question: And the inhibition [4]?
Answer: 49%

Question: What about the inhibition [5] of the same compound?
Answer: 53%

Question: What about the CLH [6] of the same compound?
Answer: 87 µL/min/mg

Question: And the inhibition [7]?
Answer: 66%

Question: And the inhibition [8]?
Answer: 87%

Question: What about the inhibition [9] of the same compound?
Answer: 69%

Question: What about the inhibition [10] of the same compound?
Answer: 72%

Question: And the inhibition [11]?
Answer: 40%

Question: What about the inhibition [12] of the same compound?
Answer: 2%

Question: And the inhibition [13]?
Answer: 79%

Question: And the inhibition [14]?
Answer: 39%

Question: And the inhibition [15]?
Answer: 17%

Question: What about the inhibition [16] of the same compound?
Answer: -2%

Question: What about the inhibition [17] of the same compound?
Answer: 3%

Question: And the inhibition [18]?
Answer: 30%

Question: And the IC50 [19]?
Answer: 1990 nM

Question: What about the inhibition [20] of the same compound?
Answer: 36%

Question: What about the inhibition [21] of the same compound?
Answer: -7%
